From ChEMBL document CHEMBL3616442, “Unconventional Knoevenagel-type indoles: Synthesis and cell-based studies for the identification of pro-apoptotic agents” (Eur J Med Chem, 2015)

Assays:
MT4 = test: Antiproliferative activity against human MT4 cells after 96 hrs by MTT assay; format: functional, cell-based; settings: MT4, 96 h
Summary of the method: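 Exponentially growing MT-4 cells (CD4+ human T-cells carrying integrated HTLV-1 genome), seeded at 1×10^5 cells/mL in RPMI-1640 with 10% FCS and antibiotics. Serial dilutions of compound (DMSO stock 100 mM, diluted in medium), 37 °C, 5% CO₂, 96 h. Viability read by MTT. 50% inhibition versus untreated controls by linear regression. Mean ± SD of three independent determinations.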

MCF7 = test: Cytotoxicity against human MCF7 cells after 96 hrs by MTT assay; format: functional, cell-based; settings: MCF7, 96 h
Summary of the method: (§1)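 ATCC cell lines, mycoplasma-free by Hoechst staining. Haematological lines in RPMI-1640, solid-tumour and normal fibroblast lines in their own media, all with 10% FCS and antibiotics, at 37 °C in 5% CO₂. Compounds added as serial dilutions from a 100 mM DMSO stock diluted in medium. Viability by MTT after 96 h at 37 °C. Mean ± SD of three independent determinations.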

HepG2 = test: Cytotoxicity against human HepG2 cells after 96 hrs by MTT assay; format: functional, cell-based; settings: HepG2, 96 h; summary of the method: as §1
CCRF-CEM = test: Cytotoxicity against human CCRF-CEM cells after 96 hrs by MTT assay; format: functional, cell-based; summary of the method: as §1
SK-MEL-28 = test: Cytotoxicity against human SK-MEL-28 cells after 96 hrs by MTT assay; format: functional, cell-based; settings: SK-MEL-28, 96 h; summary of the method: as §1
MRC5 = test: Cytotoxicity against human MRC5 cells after 96 hrs by MTT assay; format: cell-based; settings: MRC5, 96 h; summary of the method: as §1
WIL2-NS = test: Cytotoxicity against human WIL2-NS cells after 96 hrs by MTT assay; format: functional, cell-based; summary of the method: as §1
[1] = Cytotoxicity against human CRL7065 cells after 96 hrs by MTT assay; format: cell-based; settings: CRL-7065, 96 h; summary of the method: as §1
CCRF-SB = test: Cytotoxicity against human CCRF-SB cells after 96 hrs by MTT assay; format: functional, cell-based; summary of the method: as §1
DU-145 = test: Cytotoxicity against human DU145 cells after 96 hrs by MTT assay; format: functional, cell-based; settings: DU-145, 96 h; summary of the method: as §1
[2] = Cytotoxicity against human SKMES1 cells after 96 hrs by MTT assay; format: functional, cell-based; settings: SK-MES-1, 96 h; summary of the method: as §1

## CS(=O)(=O)/C(C#N)=C/c1c[nH]c2ccccc12
MT4
  EC50: > 100 µM

## COCCOC(=O)/C(C#N)=C/c1c(-c2ccccc2)[nH]c2ccccc12
MCF7
  EC50: 12 µM
HepG2
  EC50: 85 µM
CCRF-CEM
  EC50: 1.6 µM
SK-MEL-28
  EC50: 9.3 µM
MRC5
  EC50: > 100 µM
WIL2-NS
  EC50: 2.2 µM
[1]
  EC50: 76 µM
CCRF-SB
  EC50: 2.2 µM
MT4
  EC50: 1.2 µM
DU-145
  EC50: 4.2 µM
[2]
  EC50: 5 µM

## CCOC(=O)/C(C#N)=C/c1c(-c2ccccc2)[nH]c2ccccc12
MT4
  EC50: 1.7 µM

## O=C(C(=Cc1c(-c2ccccc2)[nH]c2ccccc12)C(=O)c1ccccc1)c1ccccc1
MCF7
  EC50: > 100 µM
HepG2
  EC50: > 100 µM
CCRF-CEM
  EC50: 12 µM
SK-MEL-28
  EC50: > 100 µM
MRC5
  EC50: > 100 µM
WIL2-NS
  EC50: 72 µM
[1]
  EC50: > 100 µM
CCRF-SB
  EC50: 12 µM
MT4
  EC50: 8.9 µM
DU-145
  EC50: > 100 µM
[2]
  EC50: > 100 µM

## COc1cccc2c1C(=O)c1c(O)c3c(c(O)c1C2=O)C[C@@](O)(C(=O)CO)C[C@@H]3O[C@H]1C[C@H](N)[C@H](O)[C@H](C)O1 [DOXORUBICIN]
MCF7
  EC50: 0.3 µM
HepG2
  EC50: 0.3 µM
CCRF-CEM
  EC50: 0.02 µM
SK-MEL-28
  EC50: 0.7 µM
MRC5
  EC50: 0.3 µM
WIL2-NS
  EC50: 0.04 µM
[1]
  EC50: 0.9 µM
CCRF-SB
  EC50: 0.01 µM
MT4
  EC50: 0.03 µM
DU-145
  EC50: 0.2 µM
[2]
  EC50: 0.1 µM

## Cn1cc(/C=C(\C#N)S(=O)(=O)c2ccccc2)c2ccccc21
MT4
  EC50: > 100 µM

## N#CC(C#N)=Cc1c[nH]c2ccccc12
MT4
  EC50: 36 µM

## COC(=O)/C(=C\c1c[nH]c2ccccc12)S(=O)(=O)c1ccccc1
MT4
  EC50: > 100 µM

## CC(C)(C)C(=O)/C(C#N)=C/c1c(-c2ccccc2)[nH]c2ccccc12
MT4
  EC50: 0.5 µM

## CC(=O)/C(=C/c1c(-c2ccccc2)[nH]c2ccccc12)C(=O)c1ccccc1
MCF7
  EC50: > 100 µM
HepG2
  EC50: 79 µM
CCRF-CEM
  EC50: 8.1 µM
SK-MEL-28
  EC50: > 100 µM
MRC5
  EC50: > 100 µM
WIL2-NS
  EC50: 12 µM
[1]
  EC50: > 100 µM
CCRF-SB
  EC50: 11 µM
MT4
  EC50: 2 µM
DU-145
  EC50: > 100 µM
[2]
  EC50: > 100 µM

## CC(C)OP(=O)(OC(C)C)/C(C#N)=C/c1c(-c2ccccc2)[nH]c2ccccc12
MT4
  EC50: 11 µM

## CCOC(=O)/C(=C/c1c(-c2ccccc2)[nH]c2ccccc12)C(=O)c1ccc(Cl)cc1
MT4
  EC50: 9 µM

## N#C/C(=C\c1c[nH]c2ccccc12)S(=O)(=O)c1ccccc1
MT4
  EC50: > 100 µM

## Cc1ccc(S(=O)(=O)/C(C#N)=C/c2c(-c3ccccc3)[nH]c3ccccc23)cc1
MT4
  EC50: 0.4 µM

## N#C/C(=C\c1c(-c2ccccc2)[nH]c2ccccc12)C(N)=O
MT4
  EC50: 6 µM

## CCOC(=O)/C(=C/c1c[nH]c2ccccc12)C(=O)c1ccccc1
MT4
  EC50: > 100 µM

## CCOC(=O)/C(=C/c1c[nH]c2ccccc12)C(=O)c1ccc([N+](=O)[O-])cc1
MT4
  EC50: 100 µM

## Cc1[nH]c2ccccc2c1C=C(C#N)C#N
MT4
  EC50: 56 µM

## CCOC(=O)/C(=C/c1c(-c2ccccc2)[nH]c2ccccc12)C(=O)c1ccccc1
MCF7
  EC50: 43 µM
HepG2
  EC50: 31 µM
CCRF-CEM
  EC50: 8 µM
SK-MEL-28
  EC50: > 100 µM
MRC5
  EC50: > 100 µM
WIL2-NS
  EC50: 12 µM
[1]
  EC50: > 100 µM
CCRF-SB
  EC50: 9.6 µM
MT4
  EC50: 7 µM
DU-145
  EC50: 68 µM
[2]
  EC50: > 100 µM

## CC(=O)/C(=C\c1c(-c2ccccc2)[nH]c2ccccc12)S(=O)(=O)c1ccc(Cl)cc1
MT4
  EC50: > 100 µM

## N#C/C(=C\c1c(-c2ccccc2)[nH]c2ccccc12)C(=O)c1ccc(Cl)cc1
MCF7
  EC50: 28 µM
HepG2
  EC50: 37 µM
CCRF-CEM
  EC50: 1.1 µM
SK-MEL-28
  EC50: 15 µM
MRC5
  EC50: 14 µM
WIL2-NS
  EC50: 4.5 µM
[1]
  EC50: 7.4 µM
CCRF-SB
  EC50: 0.6 µM
MT4
  EC50: 0.4 µM
DU-145
  EC50: 11 µM
[2]
  EC50: 19 µM

## Cc1[nH]c2ccccc2c1/C=C(\C#N)S(=O)(=O)c1ccccc1
MT4
  EC50: > 100 µM

## Cc1[nH]c2ccccc2c1/C=C(\C#N)S(C)(=O)=O
MT4
  EC50: > 100 µM

## Cn1cc(/C=C(\C#N)S(C)(=O)=O)c2ccccc21
MT4
  EC50: > 100 µM

## CCOC(=O)/C(=C\c1c(-c2ccccc2)[nH]c2ccccc12)C(C)=O
MCF7
  EC50: 32 µM
HepG2
  EC50: 19 µM
CCRF-CEM
  EC50: 1.4 µM
SK-MEL-28
  EC50: 30 µM
MRC5
  EC50: 31 µM
WIL2-NS
  EC50: 2.7 µM
[1]
  EC50: 83 µM
CCRF-SB
  EC50: 1.6 µM
MT4
  EC50: 0.6 µM
DU-145
  EC50: 11 µM
[2]
  EC50: 23 µM

## N#C/C(=C\c1c(-c2ccccc2)[nH]c2ccccc12)C(=O)Nc1ccc(Cl)cc1
MT4
  EC50: 1.7 µM

## CC(=O)C(=Cc1c(-c2ccccc2)[nH]c2ccccc12)C(C)=O
MT4
  EC50: 1.5 µM

## CCOC(=O)/C(=C/c1c(-c2ccccc2)[nH]c2ccccc12)C(=O)c1ccc([N+](=O)[O-])cc1
MCF7
  EC50: 40 µM
HepG2
  EC50: 28 µM
CCRF-CEM
  EC50: 1.8 µM
SK-MEL-28
  EC50: > 100 µM
MRC5
  EC50: > 100 µM
WIL2-NS
  EC50: 2.4 µM
[1]
  EC50: > 100 µM
CCRF-SB
  EC50: 2.2 µM
MT4
  EC50: 1.5 µM
DU-145
  EC50: 11 µM
[2]
  EC50: 19 µM

## CCOP(=O)(OCC)/C(C#N)=C/c1c[nH]c2ccccc12
MT4
  EC50: 80 µM

## N#C/C(=C\c1c(-c2ccccc2)[nH]c2ccccc12)C(=O)N1CCCCC1
MT4
  EC50: 9.6 µM

## O=C(/C(=C\c1c(-c2ccccc2)[nH]c2ccccc12)C(=O)C(F)(F)F)c1ccco1
MCF7
  EC50: 10 µM
HepG2
  EC50: 16 µM
CCRF-CEM
  EC50: 1.9 µM
SK-MEL-28
  EC50: 33 µM
MRC5
  EC50: 12 µM
WIL2-NS
  EC50: 2.3 µM
[1]
  EC50: 8.1 µM
CCRF-SB
  EC50: 1.8 µM
MT4
  EC50: 0.8 µM
DU-145
  EC50: 9.2 µM
[2]
  EC50: 27 µM

## COC(=O)/C(=C\c1c(-c2ccccc2)[nH]c2ccccc12)S(=O)(=O)c1ccccc1
MT4
  EC50: 1 µM
